Columns and labels:
[1] = Displacement of [3H][…] from porcine cerebral cortex 5HT1A receptor; type: tissue-based, Sus scrofa
Outline: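 Porcine cerebral cortex homogenates as receptor source; [³H][…] at 0.2–0.33 nM for 5-HT1A. Protein measured by Lowry against bovine serum albumin. Competition curves fitted by non-linear regression, EC50 converted to Ki via Cheng–Prusoff.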

[2] = Displacement of [3H]prazosin from porcine cerebral cortex alpha1 adrenoceptor; type: tissue-based, Sus scrofa
Homo sapiens [3] = species on record: Homo sapiens; experiment: Selectivity index, ratio of Ki for human dopamine D2 short receptor to Ki for human dopamine D3 receptor
Outline: (§1)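 Ratio of Ki at D2long or D2short to Ki at D3, with both Ki values from [³H]spiperone competition on CHO membranes stably expressing the human receptors.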

D(2) dopamine receptor [4] = target: T1, D(2) dopamine receptor (Homo sapiens, UniProt P14416); experiment: Displacement of [3H]spiperone from human dopamine D2 short receptor expressed in CHO cell membranes
Outline: (§2)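 Membranes of CHO cells stably expressing each human receptor; [³H]spiperone final 0.1–0.2 nM (D2long), 0.2 nM (D2short), 0.2–0.4 nM (D3), 0.15–0.35 nM (D4.4), set by K_D. Protein per well 4–6, 1–4, 1–6 and 5–6 µg respectively. EC50 from competition curves by non-linear regression, converted to Ki with Cheng–Prusoff; Ki mean of 3–7 independent experiments in triplicate.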

D(3) dopamine receptor [5] = target: T2, D(3) dopamine receptor (Homo sapiens, UniProt P35462); experiment: Displacement of [3H]spiperone from human dopamine D3 receptor expressed in CHO cell membranes; outline: as §2
Homo sapiens [6] = species on record: Homo sapiens; experiment: Selectivity index, ratio of Ki for human dopamine D2 long receptor to Ki for human dopamine D3 receptor; outline: as §1
D(2) dopamine receptor [7] = target: T1, D(2) dopamine receptor; experiment: Displacement of [3H]spiperone from human dopamine D2 long receptor expressed in CHO cell membranes; outline: as §2
D(4) dopamine receptor = target: T3, D(4) dopamine receptor (Homo sapiens, UniProt P21917); experiment: Displacement of [3H]spiperone from human dopamine D4.4 receptor expressed in CHO cell membranes; outline: as §2
T3 sequence (P21917 whole entry): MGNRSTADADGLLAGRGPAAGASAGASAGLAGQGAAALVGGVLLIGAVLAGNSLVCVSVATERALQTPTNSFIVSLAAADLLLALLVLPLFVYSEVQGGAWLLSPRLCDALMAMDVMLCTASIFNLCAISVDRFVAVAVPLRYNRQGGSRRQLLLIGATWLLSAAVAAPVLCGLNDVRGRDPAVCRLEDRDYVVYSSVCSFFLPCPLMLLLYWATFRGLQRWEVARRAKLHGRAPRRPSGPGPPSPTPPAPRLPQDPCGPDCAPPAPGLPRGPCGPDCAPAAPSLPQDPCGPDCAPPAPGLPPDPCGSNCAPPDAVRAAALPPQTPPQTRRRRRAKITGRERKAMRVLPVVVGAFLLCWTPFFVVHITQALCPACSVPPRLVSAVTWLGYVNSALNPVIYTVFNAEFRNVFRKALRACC

D(1B) dopamine receptor = D(1B) dopamine receptor (Homo sapiens, UniProt P21918); experiment: Displacement of [3H]SCH23390 from human dopamine D5 receptor expressed in HEK293 cell membranes
Outline: (§3)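 Homogenates from HEK 293 cells transiently transfected (calcium phosphate) with the human receptor gene in pcDNA3.1. [³H]SCH23390 at 0.3–0.7 nM (D1) or 0.4–0.5 nM (D5); [³H]ketanserin at 0.3–0.5 nM (5-HT2A). Competition curves fitted by non-linear regression, EC50 converted to Ki via Cheng–Prusoff.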

D(1A) dopamine receptor = D(1A) dopamine receptor (Homo sapiens, UniProt P21728); experiment: Displacement of [3H]SCH23390 from human dopamine D1 receptor expressed in HEK293 cell membranes; outline: as §3
[8] = target: 5-hydroxytryptamine receptor 2A (Homo sapiens, UniProt P28223); experiment: Displacement of [3H]ketanserin from human 5HT2A receptor expressed in HEK293 cell membranes; outline: as §3
[9] = system: D(3) dopamine receptor (Homo sapiens), P35462 [L89K]; experiment: Activation of human dopamine D3 receptor L89K mutant expressed in HEK293 cells co-expressing GaqG66Di5- incubated for 120 mins by scintillation counting based myo-[3H]inositol phosphate accumulation assay relative to control; type: functional, cell-based
Outline: (§4)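 HEK293T cells transiently co-transfected with human D3 (wild type or L89K mutant) plus GαqG66Di5; 24 h later seeded and labelled with myo-[³H]inositol. Next day, compounds in Tris/EDTA/MgCl2/DTT buffer pH 7.4 with 10 mM LiCl for 120 min at 37 °C. Total IP isolated by anion exchange and counted by scintillation; expressed as fold over basal (unstimulated = 1).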

D(3) dopamine receptor [10] = target: T2, D(3) dopamine receptor; experiment: Activation of wild type human dopamine D3 receptor expressed in HEK293 cells co-expressing GaqG66Di5- incubated for 120 mins by scintillation counting based myo-[3H]inositol phosphate accumulation assay; type: functional, cell-based
D(3) dopamine receptor [11] = target: T2, D(3) dopamine receptor; experiment: Activation of wild type human dopamine D3 receptor expressed in HEK293 cells co-expressing GaqG66Di5- incubated for 120 mins by scintillation counting based myo-[3H]inositol phosphate accumulation assay relative to quinpirole; type: functional, cell-based; outline: as §4
D(3) dopamine receptor [12] = target: D(3) dopamine receptor (Homo sapiens, UniProt P35462, L89K); experiment: Activation of human dopamine D3 receptor L89K mutant expressed in HEK293 cells co-expressing GaqG66Di5- incubated for 120 mins by scintillation counting based myo-[3H]inositol phosphate accumulation assay; type: functional, cell-based
Chain of D(3) dopamine receptor (Homo sapiens, UniProt P35462, L89K) (P35462 as listed by the source L89K): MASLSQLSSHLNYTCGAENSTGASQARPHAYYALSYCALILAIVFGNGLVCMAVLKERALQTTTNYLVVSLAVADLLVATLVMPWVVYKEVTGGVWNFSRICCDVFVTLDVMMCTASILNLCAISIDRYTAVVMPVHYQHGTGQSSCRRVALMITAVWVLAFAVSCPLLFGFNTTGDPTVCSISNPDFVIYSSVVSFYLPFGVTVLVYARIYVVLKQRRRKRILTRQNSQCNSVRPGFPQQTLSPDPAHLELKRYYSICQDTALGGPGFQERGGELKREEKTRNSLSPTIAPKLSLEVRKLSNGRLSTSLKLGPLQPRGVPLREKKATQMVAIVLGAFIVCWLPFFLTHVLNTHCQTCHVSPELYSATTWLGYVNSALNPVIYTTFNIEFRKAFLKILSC

T1 sequence (P14416 whole entry): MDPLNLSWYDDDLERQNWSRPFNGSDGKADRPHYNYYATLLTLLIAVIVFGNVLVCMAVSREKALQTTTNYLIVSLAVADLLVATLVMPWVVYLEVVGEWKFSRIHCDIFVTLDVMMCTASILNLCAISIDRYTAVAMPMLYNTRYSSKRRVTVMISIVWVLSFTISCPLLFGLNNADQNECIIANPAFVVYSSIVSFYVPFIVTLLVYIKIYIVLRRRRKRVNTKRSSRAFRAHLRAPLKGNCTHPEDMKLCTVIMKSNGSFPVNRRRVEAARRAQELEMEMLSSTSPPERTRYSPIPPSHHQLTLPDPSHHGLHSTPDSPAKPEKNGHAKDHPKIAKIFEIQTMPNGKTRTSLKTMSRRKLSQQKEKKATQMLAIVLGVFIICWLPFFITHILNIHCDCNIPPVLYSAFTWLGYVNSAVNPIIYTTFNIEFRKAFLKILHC
Chain of 5-hydroxytryptamine receptor 2A (P28223 whole entry): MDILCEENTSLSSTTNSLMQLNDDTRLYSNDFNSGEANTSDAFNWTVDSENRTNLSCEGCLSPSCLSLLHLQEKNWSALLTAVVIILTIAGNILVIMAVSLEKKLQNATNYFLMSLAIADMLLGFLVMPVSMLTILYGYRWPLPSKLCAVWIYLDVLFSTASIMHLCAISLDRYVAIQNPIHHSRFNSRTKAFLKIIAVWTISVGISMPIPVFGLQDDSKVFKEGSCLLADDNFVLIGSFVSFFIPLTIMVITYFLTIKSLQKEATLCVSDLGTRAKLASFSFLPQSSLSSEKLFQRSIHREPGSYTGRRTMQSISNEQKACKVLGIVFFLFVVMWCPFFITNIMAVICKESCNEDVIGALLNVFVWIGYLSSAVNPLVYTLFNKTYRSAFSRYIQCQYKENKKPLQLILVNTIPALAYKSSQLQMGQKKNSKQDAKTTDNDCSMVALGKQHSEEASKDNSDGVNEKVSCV
Chain of D(3) dopamine receptor (Homo sapiens), P35462 [L89K] (P35462 as listed by the source): as the sequence (P35462 as listed by the source L89K) above
Chain of D(1A) dopamine receptor (P21728 whole entry): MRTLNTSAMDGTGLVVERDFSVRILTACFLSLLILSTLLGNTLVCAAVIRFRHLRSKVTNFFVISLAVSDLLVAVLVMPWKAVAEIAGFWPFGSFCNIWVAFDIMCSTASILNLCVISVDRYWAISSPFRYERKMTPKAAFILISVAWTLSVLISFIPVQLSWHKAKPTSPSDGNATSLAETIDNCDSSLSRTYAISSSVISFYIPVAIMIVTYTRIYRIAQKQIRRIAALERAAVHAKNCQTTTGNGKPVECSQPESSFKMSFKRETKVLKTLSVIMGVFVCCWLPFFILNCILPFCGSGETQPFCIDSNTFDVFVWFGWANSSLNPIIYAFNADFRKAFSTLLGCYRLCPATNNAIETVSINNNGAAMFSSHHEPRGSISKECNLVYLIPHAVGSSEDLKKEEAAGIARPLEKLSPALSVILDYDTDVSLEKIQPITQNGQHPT
T2 sequence (P35462 whole entry): as the sequence (P35462 as listed by the source L89K) above, with S9G, K89L counted along it
Chain of D(1B) dopamine receptor (P21918 whole entry): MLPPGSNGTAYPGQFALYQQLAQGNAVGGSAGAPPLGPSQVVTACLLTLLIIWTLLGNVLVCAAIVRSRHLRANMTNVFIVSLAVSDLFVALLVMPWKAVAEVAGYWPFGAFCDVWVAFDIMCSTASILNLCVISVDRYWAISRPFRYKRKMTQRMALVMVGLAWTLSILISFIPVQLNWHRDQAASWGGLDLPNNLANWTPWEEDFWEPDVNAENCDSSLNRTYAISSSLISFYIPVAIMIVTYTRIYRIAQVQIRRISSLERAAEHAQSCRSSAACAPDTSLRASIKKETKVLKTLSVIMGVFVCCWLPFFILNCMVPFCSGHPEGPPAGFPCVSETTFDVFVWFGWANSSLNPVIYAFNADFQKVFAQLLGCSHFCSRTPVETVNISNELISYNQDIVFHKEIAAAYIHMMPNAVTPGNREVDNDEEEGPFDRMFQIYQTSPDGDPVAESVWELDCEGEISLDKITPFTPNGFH

Row | Structure (SMILES) | Ki [1] [nM] | Ki [2] [nM] | Ratio Ki (Homo sapiens [3]) | Ki (D(2) dopamine receptor [4]) [nM] | Ki (D(3) dopamine receptor [5]) [nM] | Ratio Ki (Homo sapiens [6]) | Ki (D(2) dopamine receptor [7]) [nM] | Ki (D(4) dopamine receptor) [nM] | Ki (D(1B) dopamine receptor) [nM] | Ki (D(1A) dopamine receptor) [nM] | Ki [8] [nM] | Efficacy [9] [%] | EC50 (D(3) dopamine receptor [10]) [nM] | Efficacy (D(3) dopamine receptor [11]) [%] | EC50 (D(3) dopamine receptor [12]) [nM]
1 | COc1ccccc1N1CCN(CCCCNC(=O)/N=N/c2ccc(F)cc2)CC1 | 3.3 | 5.2 | 11 | 34 | 3 | 13 | – | – | – | – | – | – | – | – | –
2 | CCCN(CCNC(=O)/N=N/c1ccc(F)cc1)C1Cc2ccccc2C1 | – | – | 2.9 | 4 | 1.4 | 3.6 | 5 | 0.99 | – | – | – | – | – | – | –
3 | CCCN(CCCCNC(=O)/C=C/c1ccc(F)cc1)C1Cc2ccccc2C1 | 5 | 120 | 9.4 | 2.9 | 0.31 | 61 | 19 | 16 | 2900 | 1300 | 89 | – | – | – | –
4 | CCCN(CCNC(=O)/C=C/c1ccc(F)cc1)C1Cc2ccccc2C1 | 4.3 | 58 | 0.93 | 13 | 14 | 3.1 | 43 | 1.4 | 11000 | 2200 | 210 | – | – | – | –
5 | CCCN(CCNC(=O)/N=N/c1cc(F)c(F)c(F)c1)C1Cc2ccccc2C1 | 3.3 | 900 | 0.84 | 73 | 87 | 1.3 | 110 | 10 | 3800 | 2600 | 510 | – | – | – | –
6 | COc1ccccc1N1CCN(CCCCNC(=O)/N=N/c2cc(F)c(F)c(F)c2)CC1 | – | – | 6.8 | 9.5 | 1.4 | 4.7 | 6.6 | 47 | – | – | – | – | – | – | –
7 | CCCN(CCCCNC(=O)/N=N/c1ccc(F)cc1)C1Cc2ccccc2C1 | 5.8 | 170 | 42 | 36 | 0.85 | 27 | 23 | 34 | 7000 | 3300 | 550 | 81 | 2.6 | 84 | 68
8 | COc1ccccc1N1CCN(CCCCNC(=O)/N=N/c2ccc(F)c(F)c2)CC1 | – | – | 16 | 12 | 0.72 | 10 | 7.5 | 36 | – | – | – | – | – | – | –
9 | CCCN(CCCCNC(=O)/N=N/c1ccc(F)c(F)c1)C1Cc2ccccc2C1 | – | – | 6.5 | 13 | 2 | 13 | 25 | 31 | – | – | – | 77 | 6.1 | 94 | 79
10 | CCCN(CCCCNC(=O)/N=N/c1cc(F)c(F)c(F)c1)C1Cc2ccccc2C1 | – | – | 2.4 | 12 | 4.9 | 8.2 | 40 | 40 | – | – | – | 101 | 11 | 90 | 114
11 | CCCN(CCNC(=O)/N=N/c1ccc(F)c(F)c1)C1Cc2ccccc2C1 | – | – | 3 | 8.5 | 2.8 | 1.4 | 3.9 | 2 | – | – | – | – | – | – | –
